The source of these data is ChEMBL document CHEMBL4706681, “New 2-Pyrazoline and Hydrazone Derivatives as Potent and Selective Monoamine Oxidase A Inhibitors” (J Med Chem, 2021).

The source made the active and inactive calls. No cut-off for these calls is given here.

A short description of data set [1]: Ex vivo inhibition of MAOA in CD1 mouse brain homogenates assessed as inhibition of dopamine deamination by measuring DOPAC metabolite levels at 20 mg/kg, po administered as single acute dose via gavage and measured after 1 hr by HPLC analysis (reference value: 1.22 +/- 0.2 ug/g). Type of data set: functional.
Data set [2] in a line: Ex vivo inhibition of MAOA in CD1 mouse brain homogenates assessed as inhibition of 5-HT deamination by measuring 5-HIAA metabolite levels at 20 mg/kg, po administered as subchronic dose via gavage for 7 days and measured 1 hr post last dose by HPLC analysis (reference value: 0.18 +/- 0.01 ug/g). Type of data set: functional. The settings on record: time 7 day.
In data set [3] the test system is Mus musculus. Briefly: Antidepressant-like activity in po dosed CD1 mouse assessed as maximum efficacy administered as subchronic dose gavage for 7 days and measured 1 h post last dose by Porsolt-forced swim test. It counts as functional. The settings on record: time 7 day. In outline: (§1)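 Male albino CD-1 mice (20–25 g), 12 h light/dark, food and water ad libitum. Dosed by oral gavage once daily for 7 days in 200 μL 0.5% CMC; vehicle-only controls. […] Forced swim test run 1 h after the last dose. Immobility scored every 60 s over 6 min; n = 8–12.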

Data set [4] is described as follows: Ex vivo inhibition of MAOA in CD1 mouse brain homogenates assessed as 5-HT levels at 20 mg/kg, po administered as single acute dose via gavage and measured after 1 hr by ELISA kit method (reference value: 0.80 +/- 0.006 ug/g). It counts as functional. For orientation: An ELISA detects its analyte on a solid surface through an enzyme-linked reagent.
Data set [5] can be described thus: Ex vivo inhibition of MAOA in CD1 mouse brain homogenates assessed as 5-HT levels at 20 mg/kg, po administered as subchronic dose via gavage for 7 days and measured 1 hr post last dose by ELISA kit method (reference value: 0.78 +/- 0.01 ug/g). Type of data set: functional. Conditions: time 7 day.
The nature of data set [6]: Ex vivo inhibition of MAOA in CD1 mouse brain homogenates assessed as MAOA level at 20 mg/kg, po administered as subchronic dose via gavage for 7 days and measured 1 hr post last dose by monoamine oxidase assay (reference value: 0.40 +/- 0.005 nmol/min/mg). Type of data set: functional. The settings on record: time 7 day.
The nature of data set [7]: Effect on locomotor activity in CD1 mouse assessed as total distance traveled at 20 mg/kg, po administered via gavage for 7 days by open field test. Type of data set: ADME, organism-based. The settings on record: in vivo, 168 h, time 7 day. In outline:
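Each mouse placed in the centre of a 50 × 50 × 30 cm black box and video-tracked; total distance travelled over 5 min; n = 8–10.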

The test system of data set [8] is Mus musculus. Briefly: Antidepressant-like activity in CD1 mouse assessed as reduction in immobility time at 10 mg/kg, po administered as subchronic dose via gavage for 7 days and measured 1 h post last dose by Porsolt-forced swim test. The settings on record: time 7.0 day. It counts as functional, organism-based. The method, boiled down:
as §1

Data set [9] in a line: Permeability of compound in PBS/EtOH buffer (70:30) at 25 ug/ml incubated for 16 hrs by UV plate reader based PAMPA-BBB. In general terms: In PAMPA a lipid-coated filter parts donor from acceptor wells.
A short description of data set [10]: Ex vivo inhibition of MAOA in CD1 mouse brain homogenates assessed as MAOA level at 30 mg/kg, po administered as subchronic dose via gavage for 7 days and measured 1 hr post last dose by monoamine oxidase assay (reference value: 0.40 +/- 0.005 nmol/min/mg). It counts as functional. Conditions: time 7 day.
The test system of data set [11] is Mus musculus. Briefly: Antidepressant-like activity in CD1 mouse assessed as maximum efficacy at 20 mg/kg, po administered as subchronic dose gavage for 7 days and measured 1 h post last dose by Porsolt-forced swim test. Type of data set: functional, organism-based. The settings on record: time 7.0 day. The method, boiled down: as §1
Data set [12] is described as follows: Ex vivo inhibition of MAOA in CD1 mouse brain homogenates assessed as assessed as inhibition of 5-HT deamination by measuring 5-HIAA metabolite levels at 30 mg/kg, po administered as single acute dose via gavage and measured after 1 hr by HPLC analysis (reference value: 0.28 +/- 0.011 ug/g). Type of data set: functional.
The nature of data set [13]: Ex vivo inhibition of MAOA in CD1 mouse brain homogenates assessed as assessed as inhibition of dopamine deamination by measuring DOPAC metabolite levels at 30 mg/kg, po administered as single acute dose via gavage and measured after 1 hr by HPLC analysis (reference value: 1.22 +/- 0.2 ug/g). Type of data set: functional.
A short description of data set [14]: Ex vivo inhibition of MAOA in CD1 mouse brain homogenates assessed as 5-HT levels at 30 mg/kg, po administered as subchronic dose via gavage for 7 days and measured 1 hr post last dose by ELISA kit method (reference value: 0.78 +/- 0.01 ug/g). Conditions: time 7 day. Type of data set: functional.
A short description of data set [15]: Ex vivo inhibition of MAOA in CD1 mouse brain homogenates assessed as inhibition of 5-HT deamination by measuring 5-HIAA metabolite levels by using at 30 mg/kg, po administered as subchronic dose via gavage for 7 days and measured 1 hr post last dose by HPLC analysis (reference value: 0.18 +/- 0.01 ug/g). Type of data set: functional. Conditions: time 7 day.

The target in data set [16] is T1, Amine oxidase [flavin-containing] A (Homo sapiens, UniProt P21397).
T1 sequence (P21397 whole entry): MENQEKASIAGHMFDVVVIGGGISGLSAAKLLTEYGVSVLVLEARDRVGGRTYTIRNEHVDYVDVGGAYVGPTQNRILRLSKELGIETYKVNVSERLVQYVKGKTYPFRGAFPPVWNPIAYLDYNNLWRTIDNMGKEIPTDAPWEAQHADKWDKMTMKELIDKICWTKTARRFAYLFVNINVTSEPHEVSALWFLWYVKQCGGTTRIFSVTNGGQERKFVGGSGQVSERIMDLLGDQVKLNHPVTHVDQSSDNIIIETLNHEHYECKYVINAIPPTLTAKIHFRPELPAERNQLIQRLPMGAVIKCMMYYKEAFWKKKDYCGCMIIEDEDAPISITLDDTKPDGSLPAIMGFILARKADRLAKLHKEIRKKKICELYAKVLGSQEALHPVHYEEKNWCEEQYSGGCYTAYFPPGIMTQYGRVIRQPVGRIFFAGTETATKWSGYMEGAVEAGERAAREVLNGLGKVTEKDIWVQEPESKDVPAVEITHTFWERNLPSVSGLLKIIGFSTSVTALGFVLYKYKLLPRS
Briefly: Inhibition of recombinant human MAO-A expressed in baculovirus infected BTI insect cells using p-tyramine as substrate incubated for 30 mins by Amplex red reagent based fluorescence analysis.

Data set [17] has as its system Mus musculus. Briefly: Antidepressant-like activity in CD1 mouse assessed as reduction in immobility time at 30 mg/kg, po administered via gavage as single dose measured after 1 hr by Porsolt-forced swim test. It counts as functional, organism-based.

Regarding `O=C(NCCN1CCOCC1)c1ccc(Cl)cc1` [MOCLOBEMIDE], the Activity in data set [1] is 1.24 µg/g; in data set [2], 0.23 µg/g; in data set [4], 0.83 µg/g; in data set [5], 0.91 µg/g; in data set [6], 0.33 nmol/min/mg; in data set [7], “Non-Toxic”. Besides, in the data set on Mus musculus [3], the Emax worked out at 20 mg/kg. For the same compound, in the data set on Mus musculus [8], the outcome was Active.
As to `COc1ccc(C2=NN(C(=O)Cn3c(=O)oc4ccc(C)cc43)C(c3cccc(OC)c3OC)C2)cc1` (configuration not stated), the Papp at 16 h, 25 ug/ml in data set [9] is 8.05 ×10⁻⁶ cm/s. For the same compound, the Activity was 0.21 nmol/min/mg in data set [10]; 0.35 µg/g in data set [12]; 1.25 µg/g in data set [13]; 1.15 µg/g in data set [14]; 0.3 µg/g in data set [15]. Besides, in the data set on Mus musculus [11], the outcome was inactive. The Ki in [16] is 9 nM. Further, the result in the data set with Mus musculus [17] was Active.

The term Papp denotes a coefficient for how fast a substance crosses the barrier. The low end stands for poor permeation, the high end for ready permeation. One may read the Ki as the equilibrium dissociation constant of an inhibitor or competing ligand from its target.
